Compound activity deposited in PubChem by Johns Hopkins Ion Channel Center.
Compounds with a hit are over-represented: about 3.5% of the library has one in this group of screens.
RGS4 inh: human RGS4 inhibition; P49798; HEK293 M3R/RGS4 inducible, Fluo-4 calcium flux; active compounds read high; triggered by carbachol at its EC20; B-score at 10 µM; 310,000 tested, 0.45% active;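 active means B-score, a plate-corrected calcium signal, over three deviations above library mean, with baseline fluorescence within five deviations of library mean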;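 further: RGS4 expression induced by doxycycline in cells with stable M3 receptor; B-score is computed from the integrated fluorescence ratio over baseline after carbachol; higher B-score means a larger calcium signal and so more RGS4 inhibition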
MrgX1 ag: human MrgX1 receptor agonism, primary screen | MrgX1-HEK293 cells, Fluo-4 calcium fluorescence, agonist mode; active compounds read high | 310,000 tested, 0.44% active | Q96LB2 | B-score at 10 µM | AID 588627;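 active means calcium response B-score plate-corrected fluorescence ratio at least 3 library SD, with starting fluorescence B-score inside 5 SD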
Target sequence (Q96LB2 whole entry, looked up): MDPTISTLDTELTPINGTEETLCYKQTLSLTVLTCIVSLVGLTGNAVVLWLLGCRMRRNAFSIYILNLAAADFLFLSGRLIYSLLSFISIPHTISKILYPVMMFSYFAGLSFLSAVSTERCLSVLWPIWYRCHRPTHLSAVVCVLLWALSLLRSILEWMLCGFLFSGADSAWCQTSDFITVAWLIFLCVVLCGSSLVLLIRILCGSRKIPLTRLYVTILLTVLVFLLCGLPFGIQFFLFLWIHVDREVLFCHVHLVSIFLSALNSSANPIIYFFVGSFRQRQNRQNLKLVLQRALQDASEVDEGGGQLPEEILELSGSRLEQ
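System: HEK293 cells stably expressing human MrgX1 receptor; Dosing: test compound in the initial addition of three; Schedule: overnight plating, then 30 min 37 °C plus 30 min room-temperature dye loading; Detection: kinetic calcium dye fluorescence, Fluo-4 NW; Controls: per-plate positive and negative controls for Z′ factor.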
MrgX1 allo act: allosterically activates human MrgX1 receptor signaling; Q96LB2; MrgX1-HEK293, Fluo-4 calcium flux, FDSS; active compounds read high; B-score at 10 µM; 310,000 tested, 0.63% active;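 active means plate-corrected calcium response at least 3 library SD above typical, normal starting fluorescence, not activating the receptor alone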;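 further: compound read alongside a low EC10 to EC30 dose of BAM8-22 agonist; peak minus trough fluorescence over baseline measured at the second addition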
RGS4 pot: RGS4 potentiation or activation; HEK293 M3R/inducible RGS4, carbachol calcium flux Fluo4; active compounds read low; B-score at 10 µM; 310,000 tested, 0.92% active;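 active means B-score of the integrated calcium signal more than 4 SD below the library mean, with starting fluorescence not abnormally high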;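 further: negative B-score means reduced calcium response which marks RGS4 activation or potentiation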
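Assay system: Inducible-RGS4 HEK293 cells carrying M3 receptor | Schedule: Compound preincubation 20 min at room temperature before agonist | Signal: Kinetic calcium fluorescence imaging with Fluo4-AM dye, 2 µM | Read-out basis: B score from integrated fluorescence ratio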
MrgX1 antagonist: antagonists of human MrgX1 receptor; Q96LB2; MRGX1-HEK293 calcium flux, Fluo-4, BAM8-22 antagonism; active compounds read low; B-score at 10 µM; 310,000 tested, 1.3% active;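 active means calcium-response B-score plate-corrected more than 3 library SD below zero, starting fluorescence within 5 deviations, no agonist response on first addition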;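 further: peak minus trough fluorescence over baseline after final BAM8-22 challenge near maximal dose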
A number is an active result; i = inactive.

SMILES | RGS4 inh | MrgX1 ag | MrgX1 allo act | RGS4 pot | MrgX1 antagonist
O=C(O)CN1C(=O)/C(=C/c2cccc(Cl)c2)Oc2ccccc21 | i | i | i | i | i
CCCCCC(=O)Nc1ccc(C(=O)COC(=O)c2ccccn2)cc1 | i | i | i | i | i
CCOC(=O)c1c(-c2ccc(C)cc2)csc1NC(=O)C1CC=CCC1C(=O)O (centres undefined) | i | i | i | i | i
CCCNC(=O)c1cc(S(=O)(=O)N2CCc3ccccc32)cn1C | i | i | i | i | i
CC(C)(C)C(=O)C(Cl)C(=O)Nc1ccccc1 (centres undefined) | 45 | i | i | i | i
CN1C2CCC1/C(=C\c1ccc(F)cc1)C(=O)/C2=C/c1ccc(F)cc1 | i | i | 7.03 | i | i
COc1ccc(N2CC(O)=C(c3nc(-c4ccc(F)cc4)cs3)C2=N)cc1Cl | i | i | i | i | i
Clc1ccccc1C1=CC(c2ccco2)n2ncnc2N1 (centres undefined) | i | 28.8 | i | i | i
CCOC(=O)c1ccc(NC(=O)COc2ccc(CNC3CCCCC3)cc2OC)cc1 | i | i | i | -7.49 | i
NNC(=O)CNC(=O)c1cccc(Br)c1 | i | i | 6.51 | i | i
Nc1nc2c(s1)CCc1c-2cnn1-c1ccccc1 | i | 33 | i | i | i
CN(Cc1ccc(F)cc1)C(=O)c1sccc1-c1ccccc1 | i | i | i | -7.2 | i
COc1cccc(C(=O)NCC(=O)NCc2cc(=O)n(C)c(=O)n2C)c1 | i | i | i | i | i
Cc1oc2c(cc(NS(=O)(=O)c3ccc(C(C)C)cc3)c3ccccc32)c1C(=O)O | i | i | i | -8.6 | i
Cc1ccccc1-c1nc2ccc(Cl)cc2c(=O)n1O | i | i | i | i | i
O=C(NCc1cccc(F)c1)c1ccc2nc(N3CCOCC3)sc2c1 | i | i | i | i | i
CCOc1ccc(CC(=O)Nc2ccc(S(=O)(=O)N3CCCC3)cc2)cc1 | i | i | i | i | i
COC(=O)c1cc2occc2n1Cc1nc(-c2ccccc2Cl)oc1C | i | i | i | -7.5 | i
Cc1ccc(S(=O)(=O)NCCC2=CCCCC2)cc1C(N)=O | i | i | i | i | i
COc1ccc(OCC(=O)Nc2ccc(C(=O)Nc3ccccc3C(=O)O)cc2)cc1 | i | i | i | i | i
N=C(N=C(N)N)N1CCc2ccccc21 | i | i | i | i | i
O=[N+]([O-])c1ccc(N2CCN(S(=O)(=O)c3ccc(Cl)c(Cl)c3)CC2)cc1NCCN1CCOCC1 | i | i | i | i | i
CC1(CCc2ccc3c(c2)OCO3)NCCc2c1[nH]c1ccccc21 (centres undefined) | i | i | i | i | i
C/C(=N\OCc1nc2ccccc2c(=O)n1/N=C/c1cc([N+](=O)[O-])ccc1O)c1ccccc1 | i | i | 7.34 | i | i
CC(/C=C1\SC(=S)N(c2ccc(C(=O)O)cc2)C1=O)=C\c1ccccc1 | i | i | i | -8.44 | -9.62
SMILES | RGS4 inh | MrgX1 ag | MrgX1 allo act | RGS4 pot | MrgX1 antagonist
COC(=O)c1ccc(CN2CCC(CO)(Cc3cccc(OC)c3)CC2)cc1 | i | i | i | i | i
CN(C)c1ccc(CNS(=O)(=O)c2ccc3c(c2)C(C)(C)C(=O)N3C)cc1 | i | i | i | i | i
N#Cc1c2ccc(OCC(=O)NCc3ccco3)cc2n2ccccc12 | i | i | i | i | i
COc1ccc(NC(=S)N2CCC(NC(=O)c3ccc(F)cc3)CC2)cc1 | i | i | i | i | i
CN(C)c1ccc(/C=C2\N=C(c3ccc(Cl)c([N+](=O)[O-])c3)NC2=O)cc1 | i | i | i | i | -6.9
CN(C)c1ccc2nc3c(=O)[nH]c(=O)nc-3n(CC(O)C(O)C(O)CO)c2c1 (centres undefined) | i | i | i | -7.94 | i
CCOc1ccc(NS(=O)(=O)c2ccc(C(=O)NCC(c3cccs3)N3CCOCC3)cc2)cc1 (centres undefined) | i | i | i | i | -6.5
C/C(=N\N(Cc1ccccc1)c1ccccc1)c1ccncc1 | i | i | i | -9.2 | i
O=C(CSCCN1C(=O)c2ccccc2C1=O)Nc1ccc2ccccc2c1 | i | i | i | i | i
N#C/C(=C\c1ccc(-c2ccc(C(=O)O)cc2)o1)C(=O)Nc1ccc(F)cc1 | i | i | i | i | -4.61
COc1ccccc1N1CCN(C(=O)CSc2nc3ccccc3nc2N2CCCCC2)CC1 | i | i | i | i | i
